From PubChem BioAssay
Inconclusive results are not listed.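 Rule for the calls, unless noted: active = inhibition over a set limit, the all-compound mean plus 3 SD, in both replicate runs; inconclusive = over that limit in just one replicate run; inactive = at or under that limit in both runs.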

Experiments:
[1] = S. cerevisiae growth inhibition in permissive medium (OD615), pilot counter-assay for S. cerevisiae lifespan shortening project, permissive growth control (AID 705;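 active = growth inhibition above 25% in both replicates, a cutoff set 3 SD above the mean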); conditions: OD615, 24 h, at 10 µM, active compounds read high
Outline: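 Material: engineered DeaD yeast; Compound: one dose 10 µM, DMSO 0.25% final; Detection: absorbance (optical density) at 615 nm; Buffer or medium: permissive raffinose/galactose medium; Timing: 24 h exposure, 30 °C.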

[2] = S. cerevisiae growth inhibition in restrictive medium, OD615, pilot screen, restrictive growth control, yeast lifespan reduction project (AID 706;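 active = growth inhibition above a set limit, 3 SD over mean compound inhibition, in both replicates, cut at about 43% in these data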;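 note: modified DeaD lifespan yeast strain shifted to restrictive glucose medium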); conditions: OD615, 48 h, at 10 µM, active compounds read high
Outline: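 Buffer or medium: restrictive glucose medium (CSMM-D); test system: modified S. cerevisiae; doses: single dose of 10 µM compound final, 0.25% DMSO; schedule: 48 h compound exposure at 30 °C; detection: absorbance (optical density) measured at 615 nm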

[3] = doxorubicin toxicity protection in MRP-1 cells – H69AR cells, CellTiter-Glo, duplicate, MRP-1 activator project, pilot screen (AID 807;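 active = viability increase at or above a cutoff of the median across tested compounds plus 3 SD, cut at about 8.5% in these data, passing the limit was not always enough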;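 note: compound pretreatment 18-22 h then 72 h combined with doxorubicin; 0% = doxorubicin alone and 100% = vehicle without doxorubicin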); conditions: H69AR viability with doxorubicin, CellTiter-Glo luminescence; at 10 µM; active compounds read high
[4] = viability of HCT116 without oncogenic beta-catenin – human colon tumor cells, pilot screen (AID 823;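 active = cell viability at or below a set limit in both duplicate runs, the limit being the all-compound median minus 4 SD, cut at about 23% in these data, passing the limit was not always enough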;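 note: 0% = wells killed by 20 µM Hyamine and 100% = untreated DMSO cell wells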); conditions: HCT116 beta-catenin knockout viability, CellTiter-Glo, 60 h; at 10 µM; active compounds read low
[5] = viability of PTEN-null HCT116 cells – cell-based, HCT116 clonal line, CellTiter-Glo, pilot screen (AID 824;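 active = viability at or below 27.92% in each of two runs, the all-compound median minus 4 SD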;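 note: 0% = 20 µM Hyamine control and 100% = vehicle cell control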); conditions: HCT116 PTEN-deleted viability, 60 h, at 10 µM, active compounds read low
[6] = RAM pathway blockade in budding yeast – dse1pr::URA3 reporter, 5-FOA selection, pilot screen (AID 869);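 note: 0% = DMSO wells with no growth and 100% = 10 µM 1-NA-PP1 with full growth; RAM network block rescues cells from 5-FOA so hits raise OD615 growth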; conditions: S. cerevisiae dse1pr::URA3 5-FOA growth, OD615, 2 d; at 10 µM; active compounds read high; strain carries analog-sensitive mutant Cbk1 kinase
[7] = RAM signaling pathway blockade in yeast – S. cerevisiae, Pdr1DBD-CYC8 efflux-inhibited sensitized strain, primary screen (AID 1298;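 active = RAM network inhibition above 8.4% in each of two replicates, 3 SD over the compound average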;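 note: 0% = DMSO untreated cells without growth and 100% = 10 µM 1-NA-PP1 full growth; higher means more yeast growth rescued from 5-FOA killing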); conditions: S. cerevisiae cbk1-as DSE1-URA3 strain, 5-FOA growth OD615, 2 d; at 50 µM; active compounds read high

O=C(c1ccc(CS(=O)(=O)c2c(Cl)cccc2Cl)o1)N1CCN(c2ccccn2)CC1
inactive: growth inhibition [1] -4.86% | growth inhibition [2] -8.68% | viability increase [3] -3.07% | viability [4] 97.8% | viability [5] 93.1% | inhibition [6] -0.07% | RAM network inhibition [7] 3.34%

CCn1c(CCC(=O)Nc2cc(F)ccc2C)nc2cc(S(=O)(=O)N(C)C)ccc21
inactive: growth inhibition [1] -6.57% | growth inhibition [2] -1.81% | viability increase [3] -0.38% | viability [4] 99.5% | viability [5] 97.1% | inhibition [6] 2.07% | RAM network inhibition [7] 6.18%

CCCCOc1ccc(-c2nc(-c3cccnc3)no2)cc1
inactive: growth inhibition [1] -3.21% | growth inhibition [2] 4.81% | viability increase [3] 4.19% | viability [4] 68.4% | viability [5] 82.9% | inhibition [6] 0.07% | RAM network inhibition [7] 2.29%

CC1Cc2nc(SCC(=O)Nc3ccc4c(c3)OCO4)n(CCc3ccccc3)c(=O)c2S1 (stereo unspecified)
inactive: growth inhibition [1] -14% | growth inhibition [2] -23.8% | viability increase [3] -2.89% | viability [4] 94.4% | viability [5] 87.1% | inhibition [6] 2.35% | RAM network inhibition [7] 7.17%

CC(C)N(C(=O)CSc1nc2c([nH]1)c(=O)n(C)c(=O)n2C)c1ccccc1
inactive: growth inhibition [1] -4.33% | growth inhibition [2] -12.7% | viability increase [3] 1.94% | viability [4] 106% | viability [5] 102% | inhibition [6] 1.22% | RAM network inhibition [7] 6.3%

O=C(CSc1nnc2ccccn12)N1CCc2ccccc2C1
inactive: growth inhibition [1] -8.87% | growth inhibition [2] 0.78% | viability increase [3] -0.88% | viability [4] 99.7% | viability [5] 93.2% | inhibition [6] 1.54% | RAM network inhibition [7] 2.11%

CNc1nc(C)nc(-c2ccccc2O)n1
inactive: growth inhibition [1] -3.62% | growth inhibition [2] 7.31% | viability increase [3] -0.19% | viability [4] 98.5% | viability [5] 92.8% | inhibition [6] 0.84% | RAM network inhibition [7] 4.49%

COC(=O)Nc1c(C(=O)OC)cc(OC)c(OC)c1OC
inactive: growth inhibition [1] -3.62% | growth inhibition [2] -6.57% | viability increase [3] -2.87% | viability [4] 94.7% | viability [5] 97.4% | inhibition [6] -0.495% | RAM network inhibition [7] 4.86%

COc1ccccc1C1N(c2cc(Cl)ccc2OC)C(=O)C2CCCN21 (stereo unspecified)
inactive: growth inhibition [1] 8.71% | growth inhibition [2] 3.69% | viability increase [3] -2.83% | viability [4] 98.7% | viability [5] 96.3% | inhibition [6] 0.445% | RAM network inhibition [7] 2.33%

COc1ccc(C2CC(c3cccc(Cl)c3)n3nc(N)nc3N2)cc1 (stereo unspecified)
inactive: growth inhibition [1] -3.22% | growth inhibition [2] -3.25% | viability increase [3] -0.53% | viability [4] 99.8% | viability [5] 89.9% | inhibition [6] 1.37% | RAM network inhibition [7] 2.3%

CCCn1nc2ccccc2c1P(=N)(N1CCOCC1)N1CCOCC1
inactive: growth inhibition [1] -7.87% | growth inhibition [2] -23.5% | viability increase [3] -2% | viability [4] 96% | viability [5] 96.8% | inhibition [6] 2.04% | RAM network inhibition [7] 1.45%

COc1ccc(S(=O)(=O)N2CCN(C)CC2)c2ccccc12
inactive: growth inhibition [1] -8.04% | growth inhibition [2] -2.78% | viability increase [3] -3.62% | viability [4] 102% | viability [5] 91.3% | inhibition [6] 1.06% | RAM network inhibition [7] 2.19%

CC(C)=C1SC(N2CCN(Cc3ccccc3)CC2)=NC1=O
inactive: growth inhibition [1] -6.78% | growth inhibition [2] -0.855% | viability increase [3] -2.86% | viability [4] 94.9% | viability [5] 97.5% | inhibition [6] 0.52% | RAM network inhibition [7] 4.6%

NC(=O)C1(N2CCCCC2)CCN(C(=O)CCCn2c(=O)[nH]c3ccsc3c2=O)CC1
inactive: growth inhibition [1] -6.16% | growth inhibition [2] 2.1% | viability increase [3] -1.61% | viability [4] 93.5% | viability [5] 91.6% | inhibition [6] 1.89% | RAM network inhibition [7] 0.48%

CC(=O)N1CCN(CCN=CC2=C(O)CC(c3cccs3)CC2=O)CC1 (stereo unspecified)
inactive: growth inhibition [1] -6.7% | growth inhibition [2] -2.31% | viability increase [3] -0.76% | viability [4] 93.1% | viability [5] 103% | inhibition [6] -0.455% | RAM network inhibition [7] -0.41%

O=C(CNS(=O)(=O)c1cccs1)Nc1ccc2c(c1)OCCO2
inactive: growth inhibition [1] -22.3% | growth inhibition [2] -6.7% | viability increase [3] -1.78% | viability [4] 89.2% | viability [5] 90.9% | inhibition [6] 1.3% | RAM network inhibition [7] 0.67%

O=C1C(Cl)=C(NCC2CCCO2)C(=O)N1C1CCCCC1 (stereo unspecified)
inactive: growth inhibition [1] -2.76% | growth inhibition [2] 8.66% | viability increase [3] -3.97% | viability [4] 88.3% | viability [5] 90.2% | inhibition [6] 1.46% | RAM network inhibition [7] 5.88%

O=C(/C=N/O)Nc1ccccc1C(=O)O
inactive: growth inhibition [1] -14.8% | growth inhibition [2] -16.7% | viability increase [3] -2.95% | viability [4] 97.1% | viability [5] 98.5% | inhibition [6] 2.12% | RAM network inhibition [7] 4.14%

O=C(CSc1ccc2nnc(-c3cccnc3)n2n1)N1CCc2ccccc21
inactive: growth inhibition [1] -5.28% | growth inhibition [2] 4.37% | viability increase [3] -3.19% | viability [4] 103% | viability [5] 94.1% | inhibition [6] 0.845% | RAM network inhibition [7] 4.57%

CCOC(=O)C1CCN(C(=O)CN(c2ccc(OC)cc2)S(=O)(=O)c2c(C)noc2C)CC1
inactive: growth inhibition [1] -7.19% | growth inhibition [2] -5.5% | viability increase [3] -2.59% | viability [4] 98.5% | viability [5] 96.7% | inhibition [6] 2.41% | RAM network inhibition [7] 3.41%

COC(=O)C(C)Sc1nnc(Cc2cc(=O)[nH]c(=O)[nH]2)n1-c1cc(C)ccc1C (stereo unspecified)
inactive: growth inhibition [1] -5.62% | growth inhibition [2] 0.885% | viability increase [3] -1.25% | viability [4] 96% | viability [5] 90.3% | inhibition [6] 1.77% | RAM network inhibition [7] 0.62%

CN(C)C(C(=O)NC1CCCCC1)c1ccc(Cl)cc1 (stereo unspecified)
inactive: growth inhibition [1] -5.65% | growth inhibition [2] -17.6% | viability increase [3] -3.08% | viability [4] 80.2% | viability [5] 84.2% | inhibition [6] 0.575% | RAM network inhibition [7] -0.68%

CCN(CCNC(=O)Cn1c(=O)sc2ccccc21)c1ccccc1
inactive: growth inhibition [1] -10.6% | growth inhibition [2] 2.42% | viability increase [3] -3.76% | viability [4] 92.2% | viability [5] 84.9% | inhibition [6] 1.57% | RAM network inhibition [7] 2.04%
